Source: ChEMBL document CHEMBL1148479, “Antineoplastic agents. 520. Isolation and structure of irciniastatins A and B from the Indo-Pacific marine sponge Ircinia ramosa” (2004)
Converted amounts (≈) assume the structure as drawn.

Key:
Assay type in all cases: functional
BXPC-3 = test: Compound was tested for cancer cell line growth inhibition against human pancreas (BXPC-3) cell line
Method in brief: (§1)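 NCI sulforhodamine B protocol. Cells in 5% fetal bovine serum/RPMI1640 are seeded in 96-well plates and incubated 24 h, then exposed to serial compound dilutions for 48 h. Cells are fixed with trichloroacetic acid, stained with SRB and read by microplate reader. GI50 is the concentration giving a 50% reduction in net protein increase, calculated from optical density.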

Cryptococcus neoformans = test: Compound was tested for minimum inhibitory concentration against Cryptococcus neoformans ATCC 90112
Method in brief: (§2)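 Standard broth microdilution susceptibility method. The fungal test follows the M27-A yeast reference standard. MIC is the lowest concentration that inhibits all visible growth of the organism (optically clear wells).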

DU-145 = test: Compound was tested for cancer cell line growth inhibition against human prostate (DU-145) cell line; method in brief: as §1
HUVEC = test: Compound was tested for cancer cell line growth inhibition against human umbilical vein endothelial cells
KM-20L2 = test: Compound was tested for cancer cell line growth inhibition against human colon (KM20L2) cell line; method in brief: as §1
MCF7 = test: Compound was tested for cancer cell line growth inhibition against human breast (MCF-7) cell line; method in brief: as §1
NCI-H460 = test: Compound was tested for cancer cell line growth inhibition against lung cancer cells (NCI-H460); settings: Homo sapiens; method in brief: as §1
Neisseria gonorrhoeae = test: Compound was tested for minimum inhibitory concentration against Neisseria gonorrhoeae ATCC 49226; method in brief: as §2
P388 = test: Compound was tested for cancer cell line growth inhibition against murine P388 leukemia cell line; settings: Mus musculus
Method in brief: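 Murine P388 leukemia cells are grown in 10% horse serum/Fisher medium for 24 h, then incubated 48 h with serial compound dilutions. Cells are counted on a particle counter, and ED50 for growth inhibition is calculated from the counts.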

SF-268 = test: Compound was tested for cancer cell line growth inhibition against human central nervous system (SF268) cell line; method in brief: as §1

**Q.** `C=C(C)CC(OC)[C@H](O)C(=O)N[C@@H](OC)[C@@H]1C[C@@H](O)C(C)(C)[C@@H](C[C@H](O)[C@@H](C)[C@H]2Cc3c(C)c(O)cc(O)c3C(=O)O2)O1` (stereo not given in full) [IRCINIASTATIN A] was tested. Which GI50 (BXPC-3) did it give?
**A.** 0.5 ng/mL (≈ 0.82 nM)

**Q.** What about the MIC (Cryptococcus neoformans) of the same molecule?
**A.** 16000 ng/mL (≈ 26200 nM)

**Q.** What about the GI50 (DU-145) of the same molecule?
**A.** 1.6 ng/mL (≈ 2.62 nM)

**Q.** And the GI50 (HUVEC)?
**A.** < 0.5 ng/mL

**Q.** What about the GI50 (KM-20L2) of the same molecule?
**A.** 2.1 ng/mL (≈ 3.44 nM)

**Q.** What about the GI50 (MCF7) of the same molecule?
**A.** 0.66 ng/mL (≈ 1.08 nM)

**Q.** What about the GI50 (NCI-H460) of the same molecule?
**A.** 0.73 ng/mL (≈ 1.2 nM)

**Q.** What about the MIC (Neisseria gonorrhoeae) of the same molecule?
**A.** 64000 ng/mL (≈ 105000 nM)

**Q.** And the GI50 (P388)?
**A.** 6 ng/mL (≈ 9.84 nM)

**Q.** What about the GI50 (SF-268) of the same molecule?
**A.** 1.2 ng/mL (≈ 1.97 nM)
